{"source": "ChEMBL document CHEMBL1137220", "about": "“2-(2-(dimethylaminomethyl)phenoxy)-5-iodophenylamine: an improved serotonin transporter imaging agent” (J Med Chem, 2004)", "key": {"[1]": {"assay": "Regional brain distribution in rat striatum was determined after 30 min of intravenous administration of the compound; [125I]- is used as radioactive isotope", "assay_type": "ADME, tissue-based", "conditions": "in vivo, 0.5 h", "outline": "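Rats, three per group, injected with 10 μCi tracer in 0.2 mL saline via the femoral vein under ether anesthesia and killed by cardiac excision at the stated time. Cortex (frontal plus occipital), striatum, hippocampus, cerebellum and hypothalamus were dissected, weighed and gamma-counted. Values are % dose/g, calculated by comparison with counts of a 100-fold diluted aliquot of the injected dose.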"}, "[2]": {"assay": "Distribution ratio in hypothalamus and cerebellum was determined after 24 hours of intravenous administration of the compound; [125I]- is used as radioactive isotope", "assay_type": "ADME, tissue-based", "conditions": "rat", "outline": "(§1)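 After femoral-vein injection of 10 μCi [¹²⁵I] tracer in 0.2 mL saline under ether anaesthesia (three rats per group), brain regions were dissected, weighed and counted: cortex (frontal plus occipital), hippocampus, hypothalamus and cerebellum. %dose/g was calculated against a diluted injected-dose standard. Ratio = (region − cerebellum)/cerebellum on a %dose/g basis, with cerebellum as the background region.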"}, "[3]": {"assay": "Distribution ratio in cortex and cerebellum was determined after 6 hrs of intravenous administration of the compound; [125I]- is used as radioactive isotope", "assay_type": "ADME, tissue-based", "conditions": "rat", "outline": "as §1"}, "[4]": {"assay": "Distribution ratio in cortex and cerebellum was determined after 2 min of intravenous administration of the compound; [125I]- is used as radioactive isotope", "assay_type": "ADME, tissue-based", "conditions": "rat", "outline": "as §1"}, "[5]": {"target": "Sodium-dependent dopamine transporter (Homo sapiens, UniProt Q01959)", "sequence (Q01959 whole entry)": "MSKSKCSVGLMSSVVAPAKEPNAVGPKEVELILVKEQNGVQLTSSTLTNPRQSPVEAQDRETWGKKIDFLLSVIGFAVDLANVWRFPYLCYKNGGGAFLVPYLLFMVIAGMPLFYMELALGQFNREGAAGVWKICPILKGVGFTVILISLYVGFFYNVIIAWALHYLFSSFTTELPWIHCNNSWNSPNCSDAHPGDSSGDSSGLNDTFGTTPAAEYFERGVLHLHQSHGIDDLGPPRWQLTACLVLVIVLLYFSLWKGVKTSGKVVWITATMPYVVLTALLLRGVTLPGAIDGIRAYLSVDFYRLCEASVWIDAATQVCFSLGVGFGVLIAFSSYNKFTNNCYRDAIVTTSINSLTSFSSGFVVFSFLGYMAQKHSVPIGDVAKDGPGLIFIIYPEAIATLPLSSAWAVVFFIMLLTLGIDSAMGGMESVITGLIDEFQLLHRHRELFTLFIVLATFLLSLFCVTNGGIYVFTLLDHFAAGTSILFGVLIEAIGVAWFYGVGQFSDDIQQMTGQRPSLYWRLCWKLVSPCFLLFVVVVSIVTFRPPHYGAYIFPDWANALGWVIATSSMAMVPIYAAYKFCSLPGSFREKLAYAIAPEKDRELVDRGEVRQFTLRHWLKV", "assay": "Binding affinity for dopamine transporter expressed in […] cells", "assay_type": "cell-based", "outline": "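Membranes from confluent pig kidney LLC-PK₁ cells stably expressing the respective transporter, homogenized and pelleted, 30–40 μg protein. Incubated with 0.4 nM [¹²⁵I]IPT or [¹²⁵I]IDAM and 8–10 competitor concentrations (10⁻¹⁰ to 10⁻⁵ M) in 50 mM Tris-HCl pH 7.4, 120 mM NaCl, 0.1% BSA, 1 h at room temperature. Nonspecific binding was defined with 10 μM CFT for IPT and 1 μM IDAM for IDAM. Filtration, gamma counting, nonlinear regression for Ki.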"}, "[6]": {"assay": "Biodistribution in rat lung was determined after 60 min of intravenous administration of the compound; [125I]- is used as radioactive isotope", "assay_type": "ADME, organism-based", "conditions": "in vivo, 1 h", "outline": "(§2)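 Rats under ether anesthesia, three per group, received 10 μCi tracer in 0.2 mL saline into the femoral vein. They were killed by cardiac excision under ether at each time point. Organs were removed, weighed and counted. Percent dose per organ was calculated against a 1%-of-injected-dose standard counted at the same time.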"}, "[7]": {"assay": "Biodistribution in rat skin was determined after 30 min of intravenous administration of the compound; [125I]- is used as radioactive isotope", "assay_type": "ADME, organism-based, Zone of skin", "conditions": "in vivo, 0.5 h", "outline": "(§3)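 Rats, three per group, under ether anaesthesia, received 10 μCi of [¹²⁵I]-labelled tracer in 0.2 mL saline into the femoral vein. They were killed by cardiac excision under ether at each time point. Organs were removed, weighed and counted. Percent dose per organ was calculated against counts of a 1% aliquot of the injected dose (100-fold diluted) counted at the same time.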"}, "[8]": {"assay": "Biodistribution in rat skin was determined after 60 min of intravenous administration of the compound; [125I]- is used as radioactive isotope", "assay_type": "ADME, organism-based, Zone of skin", "conditions": "in vivo, 1 h", "outline": "as §3"}, "[9]": {"assay": "Biodistribution in rat spleen was determined after 2 min of intravenous administration of the compound; [125I]- is used as radioactive isotope", "assay_type": "ADME, organism-based", "conditions": "in vivo", "outline": "as §3"}, "[10]": {"assay": "Biodistribution in rat blood was determined after 6 hours of intravenous administration of the compound; [125I]- is used as radioactive isotope", "assay_type": "ADME, organism-based", "conditions": "in vivo", "outline": "as §2"}, "[11]": {"assay": "Biodistribution in rat kidney was determined after 6 hours of intravenous administration of the compound; [125I]- is used as radioactive isotope", "assay_type": "ADME, organism-based", "conditions": "in vivo", "outline": "as §2"}, "[12]": {"assay": "Biodistribution in rat muscle was determined after 120 min of intravenous administration of the compound; [125I]- is used as radioactive isotope", "assay_type": "ADME, organism-based, Muscle tissue", "conditions": "in vivo, 2 h", "outline": "as §3"}}, "data": [{"smiles": "CN(C)Cc1ccccc1Oc1ccc(I)cc1N", "values": [{"measurement": "Dose/g", "setting": "[1]", "result": 1.16, "unit": "%"}, {"measurement": "Dose/g", "setting": "[2]", "result": 0.23, "unit": "%"}, {"measurement": "Dose/g", "setting": "[3]", "result": 0.58, "unit": "%"}, {"measurement": "Dose/g", "setting": "[4]", "result": 0.56, "unit": "%"}, {"measurement": "Ki", "setting": "[5]", "result": 0.309, "unit": "µM"}, {"measurement": "Dose", "setting": "[6]", "result": 1.79, "unit": "%"}, {"measurement": "Dose", "setting": "[7]", "result": 11.3, "unit": "%"}, {"measurement": "Dose", "setting": "[8]", "result": 13.9, "unit": "%"}, {"measurement": "Dose", "setting": "[9]", "result": 0.44, "unit": "%"}, {"measurement": "Dose", "setting": "[10]", "result": 3.29, "unit": "%"}, {"measurement": "Dose", "setting": "[11]", "result": 0.55, "unit": "%"}, {"measurement": "Dose", "setting": "[12]", "result": 9.18, "unit": "%"}]}]}
